# Experimental data of several laboratories.
# Compare with care: the assays were run in different laboratories.
# AHR: Aryl hydrocarbon receptor (AHR, Homo sapiens, UniProt P35869)
# SLC10A2: Ileal sodium/bile acid cotransporter (SLC10A2, Homo sapiens, UniProt Q12908)
SMILES,target,read-out,action,technique,pH,measurement,value
O=C(c1cccc(Cl)n1)c1c[nH]c2ccccc12,AHR,reporter gene,agonist,luciferase,,EC50,0.178 µM
CC[C@H](C)C(=O)O[C@H]1C[C@H](O)C=C2C=C[C@H](C)[C@H](CC[C@@H](O)C[C@@H](O)CC(=O)O)[C@H]21,SLC10A2,transporter uptake,inhibitor,,,Ki,1360 µM
CC[C@H](C)[C@H](NC(=O)[C@H](CCCCN)NC(=O)[C@H](CO)NC(=O)[C@H](CC(=O)O)NC(=O)[C@H](CCCCN)NC(=O)[C@H](CCCCN)NC(=O)CNC(=O)[C@H](Cc1c[nH]cn1)NC(=O)[C@@H](N)CCC(N)=O)C(=O)N[C@H](C(=O)N[C@@H](CC(=O)O)C(=O)N[C@@H](Cc1c[nH]cn1)C(=O)N[C@@H](Cc1ccccc1)C(=O)N[C@@H](CCSC)C(=O)N[C@@H](CCCNC(=N)N)C(=O)O)[C@@H](C)O,"Proliferating cell nuclear antigen (PCNA, Homo sapiens, UniProt P12004)",binding,,ITC,pH 7.4,Kd,45.3 µM
CSCC[C@H](NC(=O)[C@@H](NC(=O)[C@@H](N)Cc1ccc(O)cc1)C(C)C)C(=O)NCC(=O)N[C@@H](Cc1c[nH]cn1)C(=O)N[C@@H](Cc1ccccc1)C(=O)O,"Melanocortin receptor 5 (MC5R, Homo sapiens, UniProt P33032)",reporter gene,agonist,,,EC50,> 100 µM
COCCOC(=O)C1=C(C)NC(C)=C(C(=O)OC/C=C/c2ccccc2)C1c1cccc([N+](=O)[O-])c1 (stereo not drawn),SLC10A2,transporter uptake,inhibitor,,,Ki,45.2 µM
Cc1[nH]c2ccccc2c1C(=O)c1ccccc1,AHR,reporter gene,agonist,luciferase,,EC50,> 10 µM
CC(C)c1cc(C2CCCN2C(=O)c2cc(-c3ccc4c(c3)OCO4)on2)no1 (stereo not drawn),"Cannabinoid receptor 2 (CNR2, Homo sapiens, UniProt P34972)",cAMP,agonist,TR-FRET,,EC50,0.01 µM
Cc1cnc(-c2ccc(-c3ccc(NC(=O)Nc4c(F)cc(F)cc4F)cc3F)c3c2C(=O)NC3)[nH]1,"Epithelial discoidin domain-containing receptor 1 (DDR1, Homo sapiens, UniProt Q08345)",binding,,competition with immobilised ligand,,Kd,0.0021 µM
C=CCSCC1Nc2cc(Cl)c(S(N)(=O)=O)cc2S(=O)(=O)N1 (stereo not drawn),SLC10A2,transporter uptake,inhibitor,,,Ki,391 µM
COC(=O)c1ccc(C(=O)c2c[nH]c3ccccc23)cc1,AHR,reporter gene,agonist,luciferase,,EC50,> 10 µM
O=C(N[C@H]1COC(=O)[C@@H](NC(=O)c2cccc(O)c2O)COC(=O)[C@@H](NC(=O)c2cccc(O)c2O)COC1=O)c1cccc(O)c1O,"Neutrophil gelatinase-associated lipocalin (LCN2, Homo sapiens, UniProt P80188, C107S)",binding,,fluorescence,pH 7.4,Kd,0.0036 µM
CCOC(=O)C1=C(C)NC(C)=C(C(=O)OC)C1c1cccc([N+](=O)[O-])c1 (stereo not drawn),SLC10A2,transporter uptake,inhibitor,,,Ki,34.1 µM
COC(=O)c1cccc(C(=O)c2c[nH]c3c4c(ccc23)CCC4)n1,AHR,reporter gene,agonist,luciferase,,EC50,0.031 µM
COC(=O)C1=C(C)NC(C)=C(C(=O)OCC(C)C)C1c1ccccc1[N+](=O)[O-] (stereo not drawn),SLC10A2,transporter uptake,inhibitor,,,Ki,4.77 µM
C#Cc1cccc(Nc2ncnc3cc(OC)c(OCCCCCCC(=O)NO)cc23)c1,"Polyamine deacetylase HDAC10 (HDAC10, Homo sapiens, UniProt Q969S8)",cell-free assay,,,,Kd,7.38 µM
